Experimental data from different studies.
CYP3A4: Cytochrome P450 3A4 (CYP3A4, Homo sapiens, UniProt P08684)
SLCO1B1: Solute carrier organic anion transporter family member 1B1 (SLCO1B1, Homo sapiens, UniProt Q9Y6L6)
CYP1A2: Cytochrome P450 1A2 (CYP1A2, Homo sapiens, UniProt P05177)

| Compound | target | assay | test system | setting | quantity | value |
| --- | --- | --- | --- | --- | --- | --- |
| CC(C)(C)OC(=O)N[C@H](CSCCC(=O)NCc1cccnc1)Cc1ccccc1 | CYP3A4 | thermal stability |  |  | ΔTm | -1 °C |
| NC(=O)C1CCN(C(=O)c2ccc(NCc3cnc4nc(N)nc(N)c4n3)cc2)CC1 | CYP3A4 | enzyme activity, inhibitor, luciferase |  | 10 µM | inhibition | -4.54% |
| CN(C(=O)n1cnc(-c2ccc[n+]([O-])c2)c1)C1CCCCC1 | SLCO1B1 | transporter uptake, inhibitor | HEK293 | 10 µg/mL | inhibition | ~20% |
| CC(C)(C)OC(=O)NCCCCCC(=O)NCc1cccnc1 | CYP3A4 | thermal stability |  |  | ΔTm | -0.2 °C |
| CCCOC(=O)C1CCN(C(=O)c2ccc(N(C)Cc3cnc4nc(N)nc(N)c4n3)cc2)CC1 | CYP3A4 | enzyme activity, inhibitor, luciferase |  | 10 µM | inhibition | -10.1% |
| O=C(Nc1c2c(cc3c1CCC3)CCC2)NS(=O)(=O)/C=C/c1nccs1 | CYP1A2 | enzyme activity, inhibitor | human, liver microsomes | 2 µM, pH 7.4 | inhibition | 14.6% |
| C=CC(=O)Nc1cc(Nc2nccc(Nc3cc(Cl)c(F)cc3C(C)(C)O)n2)c(OC)cc1N1CC[C@@H](N(C)C)C1 | CYP3A4 | enzyme activity, inhibitor | human, liver microsomes |  | IC50 | 18.2 µM |
| CN(CCC(=O)O)C(=O)c1ccc2c(c1)CC[C@@H]1[C@@H]2CC[C@]2(C)C(c3cncc(F)c3)=CC[C@@H]12 | SLCO1B1 | transporter uptake, inhibitor |  |  | IC50 | 3.1 µM |
| Nc1ccc(S(=O)(=O)Nc2ccnn2-c2ccccc2)cc1 | CYP1A2 | enzyme activity, inhibitor | human, liver microsomes | 10 µM | inhibition | -9% |
| COC(=O)C1CCN(C(=O)c2cccc(NCc3cnc4nc(N)nc(N)c4n3)c2)CC1 | CYP3A4 | enzyme activity, inhibitor, luciferase |  | 10 µM | inhibition | -19.5% |
| C[C@H]1C[C@H]2[C@@H]3CCC4=CC(=O)C=C[C@]4(C)[C@@]3(Cl)[C@@H](O)C[C@]2(C)[C@@]1(O)C(=O)CO | SLCO1B1 | transporter uptake, inhibitor |  |  | IC50 | 6.7 µM |
